System: Plasmodium yoelii
Assay: NOVARTIS: Antimalarial liver stage activity measured as reduction in Plasmodium yoelii schizont area in HepG2-A16-CD81 cells by immuno-fluorescence, and median schizont size at 10uM compound concentration
Format: functional, organism-based
Conditions: for IC50: Plasmodium yoelii, HepG2-A16-CD81
In short: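 Host and parasite nuclei stained with Hoechst 33342, parasites with αPyHSP70 antibody; 25 images per well by high-content imaging; median parasite (schizont) area measured by automated image analysis, ~50 schizonts per experiment, two or more independent experiments.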

Compound	Schizont size	IC50
Cc1cc(N)c2ccccc2[n+]1CCCCCCCCCC[n+]1c(C)cc(N)c2ccccc21.[Cl-].[Cl-] [DEQUALINIUM CHLORIDE]	40.29 um	566 nM
CC[C@H]1CN2CCc3cc(OC)c(OC)cc3[C@@H]2C[C@@H]1C[C@H]1NCCc2cc(OC)c(OC)cc21 [EMETINE]	26.51 um	7.49 nM
CCc1nc(N)nc(N)c1-c1ccc(Cl)cc1 [PYRIMETHAMINE]	37.58 um	2.15 nM
CCN(CC)CCCC(C)Nc1c2ccc(Cl)cc2nc2ccc(OC)cc12 (stereo not given) [QUINACRINE]	26.3 um	166 nM
O=C1c2ccccc2-n2c1nc1ccccc1c2=O [TRYPTANTHRIN]	89.55 um	225 nM

Source: ChEMBL document CHEMBL1789904, “Imaging of Plasmodium liver stages to drive next-generation antimalarial drug discovery” (Science, 2011)
